Article PMC2677757 (Drug metabolism and disposition: the biological fate of …, 2009)
In brackets after ≈: the same amount, converted by molar mass. Marks after values point to notes of the source that are not given here.

Key:
rSULT1A1 [1] = target: T1, rSULT1A1 (Rattus norvegicus, UniProt P17988); assay: Reversibility of the effect of GSSG on rSULT1A1 by reduction with DTT; assay type: biochemical; conditions: 25°C 1 hr pretreatment; 2-naphthol 250 μM, 4′-OH PCB 6 100 μM; mean and SD, n=3
rSULT1A1 [2] = target: T1, rSULT1A1; assay: Sulfation of OHPCBs by rSULT1A1 pretreated with GSH or GSSG; assay type: biochemical; conditions: for Sulfation at varying OHPCB concentrations, rSULT1A1 pretreated with 1 mM GSSG: Fig. 3B; for Substrate inhibition in both reduced and oxidized rSULT1A1-catalyzed reactions: 1 mM GSH or 1 mM GSSG pretreatment; for Sulfation by GSSG-pretreated rSULT1A1 compared with GSH-pretreated enzyme: 1 mM GSSG vs 1 mM GSH, Fig. 3A
In short: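 DTT was stripped from purified enzyme by gel filtration at 4°C, leaving less than 0.06 mM. Enzyme was held 1 h at 25°C under argon with 1 mM GSH or GSSG, and GSH was checked by DTNB. Assays used 0.75 μg enzyme, 0.25 M phosphate pH 7.0, 200 μM PAPS and no 2-mercaptoethanol, 6 min at 37°C. Test compound was 100 μM or varied. PAP formation was corrected by a no-compound blank, in duplicate or triplicate.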

rSULT2A3 = target: T2, rSULT2A3 (Rattus norvegicus, UniProt P22789); assay: Inhibition of rSULT2A3-catalyzed sulfation of DHEA; assay type: biochemical; conditions: for Inhibition of rSULT2A3 reached: DHEA as substrate, within solubility limits
T2 sequence (P22789 1-284): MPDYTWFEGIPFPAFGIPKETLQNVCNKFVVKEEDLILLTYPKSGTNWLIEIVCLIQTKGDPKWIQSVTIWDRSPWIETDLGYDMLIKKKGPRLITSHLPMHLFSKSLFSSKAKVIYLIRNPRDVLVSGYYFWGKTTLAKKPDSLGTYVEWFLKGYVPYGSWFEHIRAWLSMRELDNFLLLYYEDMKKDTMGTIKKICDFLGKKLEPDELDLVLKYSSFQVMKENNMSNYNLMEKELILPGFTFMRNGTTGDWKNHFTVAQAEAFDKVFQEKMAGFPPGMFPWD

rSULT1A1 [3] = target: T1, rSULT1A1; assay: Inhibition of rSULT1A1-catalyzed sulfation of 2-naphthol; assay type: biochemical
[4] = Solubility of OHPCBs in the SULT assay buffer by light scattering at 400 nm; assay type: physicochemical
hSULT2A1 = conditions: ref Liu et al., 2006; cited from earlier work
rSULT1A1 [5] = target: T1, rSULT1A1; assay: Assay of OHPCBs as potential substrates of rSULT1A1; assay type: biochemical; conditions: presence of reducing agents; within limits of solubility
In short: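 Recombinant rat SULT1A1 was expressed in E. coli at 29°C without IPTG and purified by PAP-agarose affinity with a PAP gradient in DTT-containing buffer. […] Substrate-dependent PAP formation was the read-out.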

[6] = 37 °C, pH 7, aqueous buffer, kinetic from dmso stock
[7] = 37°C, 0.25 M potassium phosphate pH 7.0, […] (v/v) acetone, 7.5 mM 2-mercaptoethanol, light scattering

T1 sequence (P17988 whole entry): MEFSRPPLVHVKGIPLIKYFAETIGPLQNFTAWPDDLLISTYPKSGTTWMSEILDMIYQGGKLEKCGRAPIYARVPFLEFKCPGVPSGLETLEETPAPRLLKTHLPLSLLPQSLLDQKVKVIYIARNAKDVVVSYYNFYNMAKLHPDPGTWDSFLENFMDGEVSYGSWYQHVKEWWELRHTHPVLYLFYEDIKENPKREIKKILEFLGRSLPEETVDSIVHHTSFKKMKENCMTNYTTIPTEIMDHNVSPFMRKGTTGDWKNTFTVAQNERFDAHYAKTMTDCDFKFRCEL

## Oc1ccc(-c2ccccc2Cl)cc1Cl [4′-OH PCB 6, 3,2′-Dichloro-biphenyl-4-ol]
rSULT1A1 [1]
  Rate of sulfation, rSULT1A1 pretreated with 1 mM GSSG: 37.3±4.0 nmoles of product/mg/min
rSULT1A1 [2]
  Sulfation at varying OHPCB concentrations, rSULT1A1 pretreated with 1 mM GSSG: concentration-dependent sulfation
rSULT2A3
  Inhibition of rSULT2A3 reached: less than 50%
rSULT1A1 [3]
  IC50: 22.7 µM
[4]; [6]
  Solubility: 250 µM (≈ 59.8 µg/mL)

## Oc1ccc(-c2ccc(Cl)c(Cl)c2)cc1 [4′-OH PCB 12]
[4]; [7]
  Solubility: ≥500 µM

## Oc1ccc2ccccc2c1 [2-Naphthol]
rSULT1A1 [1]
  Rate of sulfation, rSULT1A1 pretreated with 1 mM GSSG: 50.2±2.1 ^c nmoles of product/mg/min
  Rate of sulfation, rSULT1A1 pretreated with 5 mM DTT: 38.3±4.7 nmoles of product/mg/min

## Oc1ccc(-c2cc(Cl)cc(Cl)c2)cc1Cl [4′-OH PCB 36]
rSULT1A1 [3]; 2-naphthol as substrate, up to full inhibition or limit of solubility
  Inhibition of rSULT1A1 reached: about 65%
[4]; [7]
  Solubility: 50 µM (≈ 13.7 µg/mL)

## Oc1c(Cl)cc(-c2ccccc2)cc1Cl [4-OH PCB 14]
rSULT1A1 [2]
  Sulfation at varying OHPCB concentrations, rSULT1A1 pretreated with 1 mM GSSG: concentration-dependent sulfation
[4]; [7]
  Solubility: ≥1000 µM

## Oc1c(Cl)cc(-c2ccccc2Cl)cc1Cl [4-OH PCB 34]
[4]; [7]
  Solubility: 300 µM (≈ 82.1 µg/mL)
hSULT2A1
  Substrate activity for hSULT2A1: good substrates

## Oc1ccc(-c2ccc(Cl)c(Cl)c2)cc1Cl [4′-OH PCB 35]
rSULT1A1 [5]
  Substrate inhibition with rSULT1A1: did not show substrate inhibition
[4]; [7]
  Solubility: 50 µM (≈ 13.7 µg/mL)

## Oc1ccc(-c2ccc(Cl)c(Cl)c2)c(Cl)c1 [4′-OH PCB 33, 2,3′,4′-Trichloro-biphenyl-4-ol]
rSULT1A1 [2]
  Sulfation at varying OHPCB concentrations, rSULT1A1 pretreated with 1 mM GSSG: concentration-dependent sulfation
rSULT2A3
  Inhibition of rSULT2A3 reached: less than 50%
rSULT1A1 [3]
  IC50: 26.2 µM
[4]; [6]
  Solubility: 50 µM (≈ 13.7 µg/mL)

## Oc1ccc(-c2cc(Cl)ccc2Cl)cc1 [4′-OH PCB 9]
rSULT1A1 [2]
  Substrate inhibition in both reduced and oxidized rSULT1A1-catalyzed reactions: presence of substrate inhibition
  Sulfation by GSSG-pretreated rSULT1A1 compared with GSH-pretreated enzyme: only slightly increased
rSULT2A3
  Inhibition of rSULT2A3 reached: full inhibition
[4]; [7]
  Solubility: 500 µM (≈ 120 µg/mL)
hSULT2A1
  Inhibition of hSULT2A1: potent inhibitor

## Oc1ccc(-c2ccc(Cl)cc2Cl)cc1Cl [4′-OH PCB 25]
[4]; [7]
  Solubility: 100 µM (≈ 27.4 µg/mL)

## Oc1ccc(-c2ccc(Cl)cc2)c(Cl)c1 [4-OH PCB 8, 2,4′-Dichloro-biphenyl-4-ol]
rSULT2A3
  IC50: ~400 µM
[4]; [6]
  Solubility: ≥ 500 µM

## Oc1ccc(Cl)cc1-c1ccc(Cl)c(Cl)c1 [6′-OH PCB 35]
rSULT1A1 [2]
  Substrate inhibition in both reduced and oxidized rSULT1A1-catalyzed reactions: absence of substrate inhibition
  Sulfation by GSSG-pretreated rSULT1A1 compared with GSH-pretreated enzyme: only slightly increased
rSULT1A1 [5]
  Substrate inhibition with rSULT1A1: did not show substrate inhibition
[4]; [7]
  Solubility: 100 µM (≈ 27.4 µg/mL)

## Oc1ccc(-c2ccc(Cl)cc2)cc1 [4′-OH PCB 3]
[4]; [7]
  Solubility: 300 µM (≈ 61.4 µg/mL)

## Oc1c(Cl)cc(-c2ccc(Cl)cc2Cl)cc1Cl [4′-OH PCB 68]
[4]; [7]
  Solubility: 50 µM (≈ 15.4 µg/mL)
hSULT2A1
  Substrate activity for hSULT2A1: good substrates
